In ChEMBL document CHEMBL1149527, “Antiproliferative and apoptosis inducing properties of pyrano[3,2-c]pyridones accessible by a one-step multicomponent synthesis” (Bioorg Med Chem Lett, 2007) one finds IC50 and Activity data, which are given here for 14 compounds.

Active and inactive are the calls of the source. No cut-off for these calls is given here.

One assay deals with HeLa. The assay is described as follows: Antiproliferative activity against human HeLa cells after 48 hrs by MTT assay relative to control. The format is functional, cell-based. An outline of the steps: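 HeLa cells exposed to compounds for 48 h; viability read as mitochondrial dehydrogenase activity by MTT reduction; IC50 values derived.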
Background: Formazan colour is commonly taken as a measure of viable cells.

Assay [1] relates to Jurkat. As to the kind of experiment: Induction of apoptosis in Jurkat cells at 5 uM after 36 hrs by flow cytometry. It is filed as functional, Homo sapiens. An outline of the steps:
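Jurkat cells incubated 36 h with agents at 5 μM (DMSO control); apoptosis scored by flow cytometry after annexin-V/propidium iodide staining; two experiments.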

The test system of assay [2] is Jurkat. The assay is described as follows: Cell cycle arrest in Jurkat cells assessed as accumulation at G0/G1 phase at 5 uM after 15 hrs relative to control. It is filed as functional, Homo sapiens. The method, boiled down:
(§1)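 Jurkat cells treated 15 h (test agents 5 μM, colchicine 25 μM, DMSO vehicle control); DNA stained with Vybrant Orange and analysed by flow cytometry; percent of cells in G0/G1, S and G2/M given as mean ± SD.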

Assay [3] has as its system Jurkat. As to the kind of experiment: Cell cycle arrest in Jurkat cells assessed as accumulation at S phase at 5 uM after 15 hrs relative to control. The format is functional, Homo sapiens. The method, boiled down: as §1
Assay [4] deals with Jurkat. The assay is described as follows: Cell cycle arrest in Jurkat cells assessed as accumulation at G2/M phase at 5 uM after 15 hrs relative to control. It is filed as functional, Homo sapiens. The method, boiled down: as §1
The subject of assay [5] is Jurkat. As to the kind of experiment: Cell cycle arrest in Jurkat cells assessed as accumulation at G0/G1 phase at 25 uM after 15 hrs relative to control. It is filed as functional, Homo sapiens. An outline of the steps: as §1
Assay [6] concerns Jurkat. As to the kind of experiment: Cell cycle arrest in Jurkat cells assessed as accumulation at S phase at 25 uM after 15 hrs relative to control. It is filed as functional, Homo sapiens. An outline of the steps:
as §1

Assay [7] relates to Jurkat. The assay is described as follows: Cell cycle arrest in Jurkat cells assessed as accumulation at G2/M phase at 25 uM after 15 hrs relative to control. It is filed as functional, Homo sapiens. The method, boiled down: as §1

A word on the IC50: it is the concentration at which inhibition is half-maximal. Lower therefore signals greater potency. On to `Cc1cc2c(c(=O)n1C)C(c1ccc(F)c(Br)c1)C(C#N)=C(N)O2` (stereo not drawn), for which inhibition in the assay on HeLa was half-maximal at 6.33 µM (IC50). Further, in the assay with Jurkat [1], the Activity stood at 50%.
`Cc1cc2c(c(=O)n1C)C(c1ccc(C(C)C)cc1)C(C#N)=C(N)O2` (stereo not drawn): the IC50 in the assay on HeLa was greater than 100 µM. Besides, the result with Jurkat [1] (Homo sapiens) was inactive.
For `Cc1cc2c(c(=O)n1C)C(c1cccc([N+](=O)[O-])c1)C(C#N)=C(N)O2` (stereo not drawn), the IC50 in the assay on HeLa is 35 µM. Moreover, the result in the assay with Jurkat [1] (Homo sapiens) was inactive.
For `Cc1cc2c(c(=O)o1)C(c1cccc(Br)c1)C(C#N)=C(N)O2` (stereo not drawn), the IC50 with HeLa is greater than 100 µM.
`COc1cc(C2C(C#N)=C(N)Oc3cc(C)n(C)c(=O)c32)cc(Br)c1OC` (stereo not drawn) returned an IC50 with HeLa of 0.58 µM. The Activity in the assay with Jurkat [1] was 50%; with Jurkat [2] it was 12%; in the assay with Jurkat [3], 19%; in the assay on Jurkat [4], 68.5%.
`COc1ccc(CCn2c(C)cc3c(c2=O)C(c2cc(OC)c(OC)c(OC)c2)C(C#N)=C(N)O3)cc1OC` (stereo not drawn) displayed an IC50 in the assay on HeLa of 22.7 µM. The outcome with Jurkat [1] (Homo sapiens) was inactive.
Compound `Cc1cc2c(c(=O)n1C)C(c1cccc(Br)c1)C(C#N)=C(N)O2` (stereo not drawn) yielded an IC50 in the assay on HeLa of 6.5 µM. This compound displayed an Activity in the assay with Jurkat [1] of 50%.
As to `COc1cc(C2C(C#N)=C(N)Oc3cc(C)n(C)c(=O)c32)cc(OC)c1OC` (stereo not drawn), the IC50 in the assay with HeLa was 43.3 µM.
As to `Cc1cc2c(c(=O)n1C)C(c1ccc(Cl)c(Cl)c1)C(C#N)=C(N)O2` (stereo not drawn), in the assay on HeLa, the IC50 came out at 18.3 µM. Also, the result in the assay on Jurkat [1] (Homo sapiens) was inactive.
In the assay with HeLa, `COc1cc(C2C(C#N)=C(N)Oc3cc(C)n(C)c(=O)c32)cc(Br)c1O` (stereo not drawn) returned an IC50 of 2.67 µM. In the assay with Jurkat [1], the Activity was 50%.
With `COc1cc2c(c(OC)c1OC)-c1ccc(OC)c(=O)cc1[C@@H](NC(C)=O)CC2` [COLCHICINE], the results for the Activity in the assay on Jurkat [5], in the assay on Jurkat [6] and in the assay on Jurkat [7] were 19%, 23.1% and 57.9%, respectively.
`CCOc1c(Br)cc(C2C(C#N)=C(N)Oc3cc(C)n(C)c(=O)c32)cc1OC` (stereo not drawn): it took 1.08 µM to reach half-maximal inhibition in the assay on HeLa (IC50). The same compound returned an Activity in the assay with Jurkat [1] of 50%.
As for `Cc1cc2c(c(=O)n1C)C(c1ccc(N(C)C)c(Br)c1)C(C#N)=C(N)O2` (stereo not drawn), it took 0.33 µM to reach half-maximal inhibition with HeLa (IC50). Besides, the Activity is reported as 50% with Jurkat [1], 14.4% with Jurkat [2], 18.1% in the assay on Jurkat [3] and 67.5% in the assay on Jurkat [4].
As to `COc1cc(C2C(C#N)=C(N)Oc3cc(C)n(C)c(=O)c32)cc(Br)c1OC(C)=O` (stereo not drawn), the IC50 in the assay on HeLa amounted to 3.5 µM. In the assay with Jurkat [1], the Activity is reported as 50%.
